Screens from PubChem BioAssay.
PAFAH1B2 inh = inhibitors of human PAFAH1B2. recombinant PAFAH1B2, FP-rhodamine activity probe, fluorescence polarization. inhibition, % at 3.39 µM. 340,000 compounds, 1.2% hits. AID 492953;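 active means inhibition above the mean of all tested compounds plus 3 SD, cut at about 24% in these data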;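 further: 0% = enzyme with DMSO and 100% = wells lacking PAFAH1B2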
Target sequence (P68402 whole entry, looked up): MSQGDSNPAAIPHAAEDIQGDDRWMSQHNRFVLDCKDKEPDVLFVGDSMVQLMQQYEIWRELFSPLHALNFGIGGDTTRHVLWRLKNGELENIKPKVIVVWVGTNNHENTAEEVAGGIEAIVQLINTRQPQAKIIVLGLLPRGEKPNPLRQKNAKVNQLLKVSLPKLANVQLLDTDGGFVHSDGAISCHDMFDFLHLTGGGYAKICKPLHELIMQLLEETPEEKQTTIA
PAFAH1B3 FP inh = inhibitors of human PAFAH1B3; recombinant PAFAH1B3, FP-rhodamine probe, fluorescence polarization; Q15102; 340,000 compounds, 0.28% hits; AID 492972; inhibition, % at 3.39 µM;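 active means inhibition above the screen-wide average of all tested compounds plus 3 SD, cut at about 25% in these data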;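 further: 0% = enzyme with DMSO only and 100% = wells lacking PAFAH1B3 protein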
Target sequence (Q15102 whole entry, looked up): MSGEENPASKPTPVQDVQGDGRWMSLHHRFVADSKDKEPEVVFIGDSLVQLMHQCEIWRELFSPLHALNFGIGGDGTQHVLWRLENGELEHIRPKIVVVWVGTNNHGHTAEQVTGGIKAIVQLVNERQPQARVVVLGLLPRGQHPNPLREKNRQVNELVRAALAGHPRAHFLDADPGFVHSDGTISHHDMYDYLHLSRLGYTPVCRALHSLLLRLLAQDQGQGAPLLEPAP
PAFAH2 inh = PAFAH2 (human) inhibition; 340,000 compounds, 0.99% hits; Q99487; AID 492956; inhibition, % at 3.39 µM; recombinant PAFAH2, FP-rhodamine activity probe, fluorescence polarization;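 active means inhibition above the mean over all tested compounds plus 3 SD, cut at about 30% in these data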;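 further: inhibitors block probe labeling of enzyme so polarization drops; 0% = enzyme with DMSO and 100% = wells lacking PAFAH2 protein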
Apaf-1 inh = inhibitors of human Apaf-1 apoptosome; O14727; reconstituted apoptosome caspase-3 activity, DEVD-Rh110 fluorescence; inhibition, % at 20 µM; 330,000 compounds, 0.71% hits; active means inhibition of at least 40% at 20 µM;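 further: plate controls were DMSO wells for no effect and DEVD-CHO caspase inhibitor wells for full effect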
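detection = Rh110 fluorescence intensity | test system = biochemical Apaf-1 apoptosome reconstitution | also added = cytochrome c and DEVD-Rh110 substrate | schedule = 30 min plus 50 min, RT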
TDP2 absorb = TDP2 (human) inhibition, absorbance primary screen | 370,000 compounds, 0.34% hits | inhibition, % at 12.8 µM | AID 720702 | recombinant TDP2, T5PNP hydrolysis, p-nitrophenol absorbance 415 nm | O95551;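 active means inhibition above the mean of all tested compounds plus 3 SD, set per campaign, cut at about 25% in these data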;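 further: 0% = DMSO with enzyme and 100% = buffer with substrate but no TDP2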
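Assay system: Recombinant human TDP2 | Quantity: 120 nM TDP2 per well | Incubation: 2 h at 37 °C | Signal: Epi absorbance | Evaluation: Percent inhibition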
PAFAH2 FP conf = PAFAH2 (human) inhibition, confirmed; shares compounds with PAFAH2 inh; recombinant PAFAH2, FP-rhodamine activity probe, fluorescence polarization; inhibition, % at 3.39 µM; 2,300 compounds, 65% hits;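 active means mean inhibition over three repeats above a set limit taken from the earlier primary screen, cut at about 30% in these data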;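 further: inhibitor blocks binding of rhodamine activity probe so polarization falls; 0% = enzyme with DMSO and 100% = wells lacking PAFAH2 protein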
* marks the source's active call; other numbers are inactive results. Compounds with a hit are over-represented: about 2.3% of the library has one in this group of screens.

For COc1cc(C(=O)OCC(=O)NC2CC2)ccc1OCCC(C)C the results were PAFAH1B2 inh -4.5, PAFAH1B3 FP inh 4.6, PAFAH2 inh 71.1*, Apaf-1 inh 1.8, TDP2 absorb -16.1 and PAFAH2 FP conf 67.7*.
O=C(COC(=O)/C=C/c1ccc(F)cc1)NCc1ccco1 was read as PAFAH1B2 inh 2.2, PAFAH1B3 FP inh 3.0, PAFAH2 inh 47.0*, Apaf-1 inh -9.8, TDP2 absorb -6.1 and PAFAH2 FP conf 28.7.
For N#CCSc1nnc(CNc2ccc(F)cc2)o1 the results were PAFAH1B2 inh 0.7, PAFAH1B3 FP inh -2.9, PAFAH2 inh -3.1, Apaf-1 inh -12.0 and TDP2 absorb -6.2.
Screening CCN(CC)C(=O)CC[C@H]1CC[C@]2(CCCN(Cc3ccc(OC)cc3)C2)O1 returned TDP2 absorb 5.9.
For O=C(CCCN1CCN(c2ccccc2)CC1)c1ccc(F)cc1 the results were TDP2 absorb -15.3.
Screening Cc1[nH][nH]c(=O)c1C(c1cc2c(cc1Br)OCO2)c1c(C)[nH][nH]c1=O returned PAFAH1B2 inh 4.7, PAFAH1B3 FP inh 0.8, PAFAH2 inh 9.8, Apaf-1 inh 4.4 and TDP2 absorb 0.0.
For Cc1cc(NS(=O)(=O)c2ccc(NC(=O)Cc3ccccc3)cc2)no1 the results were TDP2 absorb 2.2.
Screening O=C(COC(=O)COc1ccccc1)Nc1ncc(Cl)cc1Cl returned PAFAH1B2 inh 1.4, PAFAH1B3 FP inh 7.4, PAFAH2 inh 6.8, Apaf-1 inh -4.1 and TDP2 absorb -0.7.
`CCN(c1cccc(C)c1)C1C(=O)c2ccccc2N1C(C)=O` (stereo unspecified) gave PAFAH1B2 inh 12.2, PAFAH1B3 FP inh 5.7, PAFAH2 inh 37.5*, Apaf-1 inh 8.3, TDP2 absorb 3.0 and PAFAH2 FP conf 11.9.
Screening CCCCCCCCN1C(=O)[C@@H](CC(=O)N2CCN(C(=O)OCC)CC2)C[C@@]2(C(=O)OC)C1=C[C@H](COCc1ccccc1)O[C@@H]2C returned TDP2 absorb 0.7.
CCN(c1ccccc1)S(=O)(=O)c1ccc(Cl)c(NC(=O)COC(=O)c2ccc(Cl)c(N)c2)c1 was read as PAFAH1B2 inh 8.1, PAFAH1B3 FP inh 6.1, PAFAH2 inh 40.2*, Apaf-1 inh 17.6, TDP2 absorb -12.5 and PAFAH2 FP conf 19.9.
For COC(=O)c1cc(S(=O)(=O)NCCc2ccc(C)cc2)c[nH]1 the results were PAFAH1B2 inh 5.2, PAFAH1B3 FP inh 2.2, PAFAH2 inh -1.3, Apaf-1 inh 3.0 and TDP2 absorb 4.1.
`CC1CCCCC1NC(=O)COC(=O)c1ccc2c(c1Cl)C(=O)c1ccccc1C2=O` (stereo unspecified) gave PAFAH1B2 inh 0.2, PAFAH1B3 FP inh 5.2, PAFAH2 inh 53.9*, Apaf-1 inh 10.6, TDP2 absorb -3.0 and PAFAH2 FP conf 54.9*.
For CC1(C)OC(=O)C2=C(CC(CCc3ccccc3)OC2c2cccc(C(F)(F)F)c2)O1 (stereo unspecified) the results were TDP2 absorb -0.5.
CC(=O)c1c(C)[nH]c(C(=O)OCC(=O)Nc2cc(S(=O)(=O)N3CCCC3)ccc2Cl)c1C was read as PAFAH1B2 inh 1.0, PAFAH1B3 FP inh 12.2, PAFAH2 inh 22.3, Apaf-1 inh 6.1 and TDP2 absorb -6.8.
Screening Cc1ccccc1CNC(=O)C1C2C=CC3(CN(Cc4ccccc4)C(=O)C13)O2 (stereo unspecified) returned TDP2 absorb 2.8.
For O=C(COC(=O)c1ccc2c(c1[N+](=O)[O-])C(=O)c1ccccc1C2=O)NC1CC1 the results were PAFAH1B2 inh 12.1, PAFAH1B3 FP inh 17.9, PAFAH2 inh 35.8*, Apaf-1 inh 14.6, TDP2 absorb 10.2 and PAFAH2 FP conf 24.1.
For COc1ccc(C(=O)OCC(=O)NC(Cc2ccccc2)C(C)=O)cc1S(=O)(=O)N1CCCC1 (stereo unspecified) the results were PAFAH1B2 inh 1.4, PAFAH1B3 FP inh 2.9, PAFAH2 inh 35.4*, Apaf-1 inh 4.7, TDP2 absorb -14.2 and PAFAH2 FP conf 32.1*.
Screening CC(=O)c1c(C)[nH]c(C(=O)OCC(=O)Nc2cccc(S(=O)(=O)N3CCCC3)c2)c1C returned PAFAH1B2 inh -6.4, PAFAH1B3 FP inh -5.0, PAFAH2 inh 36.6*, Apaf-1 inh 4.0, TDP2 absorb 2.5 and PAFAH2 FP conf 15.1.
CC(NC(=O)COC(=O)c1cccc(S(=O)(=O)N2CCCC2)c1)c1ccccc1 (stereo unspecified) was read as PAFAH1B2 inh 5.3, PAFAH1B3 FP inh 8.6, PAFAH2 inh 53.2*, Apaf-1 inh -6.7, TDP2 absorb 0.1 and PAFAH2 FP conf 39.6*.
COc1cc([N+](=O)[O-])ccc1-c1ccc(/C=C2\C(=O)ON=C2c2ccccc2)o1 was read as PAFAH1B2 inh 7.8, PAFAH1B3 FP inh 6.3, PAFAH2 inh 29.8*, TDP2 absorb 3.4 and PAFAH2 FP conf 17.6.
For O=C(COC(=O)c1ccco1)NC1CCCc2ccccc21 (stereo unspecified) the results were PAFAH1B2 inh 1.1, PAFAH1B3 FP inh 9.9, PAFAH2 inh 39.3*, Apaf-1 inh 9.7, TDP2 absorb -1.5 and PAFAH2 FP conf 15.0.
O=C(COC(=O)C1CC2C=CC1C2)NCc1ccco1 (stereo unspecified) was read as PAFAH1B2 inh 1.2, PAFAH1B3 FP inh 3.3, PAFAH2 inh 32.4*, Apaf-1 inh 11.6, TDP2 absorb -3.3 and PAFAH2 FP conf 12.0.
For O=C([C@@H]1C[C@H]1c1ccccc1)N1CC[C@H]2[C@H](CCCN2Cc2ccc(F)cc2)C1 the results were TDP2 absorb 0.3.
For Cc1ccc(S(=O)(=O)N(C)C)cc1NC(=O)COC(=O)c1ccc2c(c1)OCO2 the results were PAFAH1B2 inh 1.9, PAFAH1B3 FP inh -2.9, PAFAH2 inh 60.1*, Apaf-1 inh -0.4, TDP2 absorb 2.8 and PAFAH2 FP conf 51.6*.
COc1cccc(/C=C/C(=O)OCC(=O)Nc2cccc(S(=O)(=O)N3CCOCC3)c2)c1OC was read as PAFAH1B2 inh 0.6, PAFAH1B3 FP inh -2.0, PAFAH2 inh 59.2*, Apaf-1 inh -0.4, TDP2 absorb 7.8 and PAFAH2 FP conf 57.8*.
For O=C(NC(=S)Nc1cc(S(=O)(=O)N2CCOCC2)ccc1O)c1ccco1 the results were PAFAH1B2 inh 4.1, PAFAH1B3 FP inh 11.7, PAFAH2 inh 43.9*, Apaf-1 inh -4.1, TDP2 absorb 0.3 and PAFAH2 FP conf 31.7*.
Screening CC(C)N1CCCCC(NC(=O)c2ccc(F)cc2)C1=O (stereo unspecified) returned TDP2 absorb -1.2.
For O=c1cc(C=NNc2ccccc2)[nH]c(=O)[nH]1 the results were PAFAH1B2 inh -0.8, PAFAH1B3 FP inh 7.2, PAFAH2 inh 0.2 and TDP2 absorb 3.7.
Screening COc1ccc(C(=O)OCC2CC(c3ccccc3)=NO2)cc1OC (stereo unspecified) returned PAFAH1B2 inh 2.6, PAFAH1B3 FP inh -3.5, PAFAH2 inh 68.2*, Apaf-1 inh -8.6, TDP2 absorb -6.0 and PAFAH2 FP conf 60.1*.
